Sampled rows, rich in hits. Any-hit rate of the full collection: about 1.9%.
Hck-Nef inh – inhibitors of human Hck kinase activated by Nef | P08631 | Recombinant Hck-YEEI plus Nef, Z-Lyte FRET kinase assay | inhibition, % at 20 µM | 0.68% of 220,000 active | AID 463187;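 active means Hck-Nef kinase inhibition above about 50%, limit read from the data; inactive means inhibition below that limit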;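 further: 0% = DMSO with Hck plus Nef and 100% = Hck alone without Nef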
Target sequence (P08631 whole entry, looked up): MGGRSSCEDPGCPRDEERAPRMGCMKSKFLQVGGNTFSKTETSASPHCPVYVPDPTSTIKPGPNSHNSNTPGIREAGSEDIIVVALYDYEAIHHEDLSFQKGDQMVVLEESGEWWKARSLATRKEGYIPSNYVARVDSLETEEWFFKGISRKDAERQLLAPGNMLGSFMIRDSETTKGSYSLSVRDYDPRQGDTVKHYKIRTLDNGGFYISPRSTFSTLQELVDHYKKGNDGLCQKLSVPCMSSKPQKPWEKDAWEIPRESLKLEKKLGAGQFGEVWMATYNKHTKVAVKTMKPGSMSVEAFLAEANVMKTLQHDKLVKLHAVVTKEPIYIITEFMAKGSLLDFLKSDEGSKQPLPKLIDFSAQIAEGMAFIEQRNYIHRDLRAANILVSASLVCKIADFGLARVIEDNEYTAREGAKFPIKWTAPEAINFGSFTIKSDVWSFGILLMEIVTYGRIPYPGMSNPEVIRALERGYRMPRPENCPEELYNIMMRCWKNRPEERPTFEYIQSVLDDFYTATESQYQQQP
Runt-SMMHC FRET – blocks binding of human RUNX1 Runt domain to CBFb-SMMHC; Q01196+Q13951; Cerulean-Runt/Venus-CBFb-SMMHC FRET ratio 530/480, 1 h; inhibition, % at 20 µM; 0.74% of 220,000 active;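 active means mean inhibition across duplicate retests at 20 µM reaching about 50%, limit read from the data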;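 further: 0% = DMSO wells and 100% = wells with excess untagged CBFb-SMMHC; inhibitors lower the FRET ratio by blocking Runt binding to CBFb-SMMHC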
RanGTP-Impb inh – disruptors of Ran-importin-beta complex formation – biochemical, FRET, CFP-Ran, YFP-importin-beta, homogeneous, primary screen | cell-free CFP-Ran/YFP-importin-beta FRET ratio | inhibition, % (no concentration beside the values) | 1.1% of 300,000 active | AID 2216;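 active means more than half of the replicate wells show a fall in the fluorescence ratio signal beyond about 16%, limit read from the data, passing the limit was not always enough; inconclusive means exactly half of the replicate wells pass the set limit; inactive means fewer than half of replicates pass the limit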;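 further: 0% = DMSO wells and 100% = Ran loaded with GDP instead of GTP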
Runt-CBFb FRET – Runt domain-CBFb interaction inhibition | Q01196+Q13951 | Cerulean-Runt/Venus-CBFb FRET ratio 530/480, 1 h | inhibition, % at 20 µM | 0.46% of 220,000 active;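 active means inhibition over about 50% at 20 µM in the single-dose screen, limit read from the data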;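 further: 0% = DMSO wells and 100% = excess unlabeled CBFb competitor control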
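System: Cerulean-labeled Runt domain protein | Quantity: 100 nM of each labeled protein | Schedule: 1 h compound exposure, room temperature | Detection: Fluorescence energy transfer, 422 nm excitation, 530/480 nm emission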
An asterisk follows results filed as active; ? = inconclusive; . = not tested or not shown.

SMILES | Hck-Nef inh | Runt-SMMHC FRET | RanGTP-Impb inh | Runt-CBFb FRET
COc1cc(OC)cc(C(=O)NNC(=O)C2CCCC2)c1 | . | . | 5.1 | .
Cc1ccc(C(=O)O)cc1-c1ccc(/C=C2\SC(=O)N(CC(=O)Nc3ccccc3)C2=O)o1 | 41.6 | 87.6 | 24.1* | 10.6
Nc1cccc2c(=O)c3ccccc3[nH]c12 | . | . | 63.7* | .
COCCNC(=O)c1c(N)n(-c2ccccc2)c2nc3ccccc3nc12 | 33.0 | 42.1 | 90.1* | 88.0*
O=C(NCCc1ccc(Cl)cc1)C1CCN(C(=O)c2ccc(F)cc2)CC1 | . | . | -4.1 | .
Cc1ccc(C)c(NC(=O)CN(C)C(=O)c2ccc3[nH]c4c(c3c2)CC(C)CC4)c1 (stereo unspecified) | . | . | 25.8* | .
N#Cc1c2ccc(OCC(=O)NCc3ccco3)cc2n2ccccc12 | . | . | 20.9* | .
COc1ccccc1-[n+]1c(C)cc(/C=C2\Sc3ccccc3N2C)cc1C | -32.5 | 63.3* | 0.9 | 6.5
CNC(=O)/C(=C\c1ccc([N+](=O)[O-])cc1)NC(C)=O | 0.9 | -0.3 | -5.9 | 0.1
COc1cccc(CN(C)Cc2cc(=O)oc3c(C)c(C)ccc23)c1 | . | . | 2.3 | .
CC(C)CN(C(=O)CN1CCc2ccccc21)c1c(N)n(CC(C)C)c(=O)[nH]c1=O | 3.4 | 72.5* | 8.2 | 35.0
COC(=O)CCCC1=CC2=C(c3ccccc3)C(=O)C(C)(OC(=O)C3CCCC3)C(=O)C2=CN1C(CO)CO (stereo unspecified) | 25.3 | -5.7 | 3.6 | 4.5
Cc1cc2oc(=O)c3c(c2cc1OC(=O)c1ccco1)CCCC3 | 17.1 | -3.7 | -3.3 | -0.6
N#C/C(=C\c1c(Oc2ccccc2Cl)nc2ccccn2c1=O)C(=O)NC1CCS(=O)(=O)C1 (stereo unspecified) | . | . | 91.2* | .
CCN(CC)c1ccc2cc(S(=O)(=O)c3ccc(Cl)cc3)c(=O)oc2c1 | 5.7 | 80.8* | 128.3* | 5.5
COc1ccc(C(=O)NCCNc2nc3ccc(C)cc3cc2C#N)cc1OC | . | . | 77.1* | .
CCOC(=O)C1=C(C)N=c2s/c(=C3\C(=O)Nc4ccccc43)c(=O)n2C1c1ccc2c(c1)OCO2 (stereo unspecified) | 2.0 | -3.8 | -2.0 | 16.2
C=C(C)Cc1c(C)c(C#N)c2[nH]c3ccccc3n2c1=O | . | . | 41.9* | .
CCOc1ccc(NC(=O)CSc2nccn(-c3ccc4c(c3)OCCO4)c2=O)cc1 | . | . | -2.1 | .
O=S(=O)(Cc1ccccc1)N1CCN(c2ccccc2)CC1 | 2.0 | -3.9 | 58.8* | .
CC(C)N1CCc2c(sc(NC(=O)c3cc4cc([N+](=O)[O-])ccc4s3)c2C(N)=O)C1 | 9.3 | -0.5 | 32.9* | -2.1
O=[N+]([O-])c1cc(Cc2ccccc2)cc(C=Nc2ccc(N3CCOCC3)cc2)c1O | 30.9 | -25.3 | -4.4 | -16.8
Cc1ccc(C(=O)NCC(=O)N/N=C/c2sccc2C)cc1[N+](=O)[O-] | 18.8 | -2.5 | 1.5 | -2.9
CCN1CCN(c2ccc(S(=O)(=O)N3CCOCC3)cc2NC(=O)c2ccc(Cl)s2)CC1 | . | . | 4.4 | .
CC1CC(C)CN(C(=O)C2CCN(S(=O)(=O)c3cccc4cccnc34)CC2)C1 (stereo unspecified) | . | . | -0.1 | .
SMILES | Hck-Nef inh | Runt-SMMHC FRET | RanGTP-Impb inh | Runt-CBFb FRET
CC(C)c1ccc(S(=O)(=O)c2cc3cc(Br)ccc3oc2=O)cc1 | -0.1 | -29.5 | 4.0 | -10.3
C=C(C)C(=O)Nc1cccc(C2=NOC3(C2)C[C@H](C(N)=O)N(C(=O)COc2ccc(Cl)cc2)C3)c1 (stereo partly specified) | 22.1 | 1.4 | -2.5 | 0.7
CCOC(=O)N1CCN(C(=O)/C=C/c2ccc(C(C)(C)C)cc2)CC1 | . | . | 27.7* | .
O=C(/C=C/c1c[nH]c2ccccc12)c1cccc2ccccc12 | -0.7 | 7.7 | 16.8* | 19.5
Cc1ccc(C)c(N2CC(=O)N(c3cc(C)ccc3C)CC2=O)c1 | -0.4 | 3.0 | 4.5 | -0.7
CCC(NC(=O)OCc1ccccc1)C(=O)Oc1ccc2ccc(=O)oc2c1 (stereo unspecified) | . | . | 21.5* | .
COc1ccc(OC)c(C(=O)Nc2ccc3[nH]ccc3c2)c1 | . | . | -0.3 | .
Cc1ncc(CO)c(/C=N/NC(=O)c2ccc(O)cc2)c1O | -1.4 | 62.8* | 44.4* | 24.2
COCCNC(=O)c1c(N)n(CCCn2ccnc2)c2nc3ccccc3nc12 | 32.4 | 41.0 | 113.5* | 39.5
Cc1cccc(N2CCN(C(=O)c3ccc4nc(-c5ccco5)c(-c5ccco5)nc4c3)CC2C)c1 (stereo unspecified) | 9.2 | -14.7 | 35.1* | 12.7
COC(=O)c1ccc2c(=O)n(CC3CCCO3)c(SCC(=O)Nc3ccc(OC)cc3OC)nc2c1 (stereo unspecified) | 23.2 | -10.3 | 4.0 | -3.7
N#C/C(=C\c1c(Oc2ccccc2F)nc2ccccn2c1=O)C(=O)NC1CCS(=O)(=O)C1 (stereo unspecified) | . | . | 127.8* | .
CCCCn1c(=O)[nH]c(=O)c2c1nc(Cn1ncc(Cl)c(Cl)c1=O)n2CCC | . | . | -0.8 | .
CC(=O)Nc1nc2n(n1)C(c1ccc(Cl)cc1)C=C(C)N2 (stereo unspecified) | 15.5 | 83.4* | -1.3 | 30.6
CN(C)/C=C1\C(=O)N(C)N=C1C(F)(F)F | 15.6 | -0.7 | 4.5 | 1.3
CN(Cc1ccccc1)C(=O)Cn1cccc1C(=O)c1ccccc1 | -15.4 | 2.8 | 70.2* | 0.6
Cc1ccc(Cn2c(=N)c(C#N)cc3c(=O)n4cccc(C)c4nc32)cc1 | 20.7 | . | 62.6* | .
COc1ccccc1N/N=C/c1c(CO)cnc(C)c1O | 2.5 | 6.8 | 1.9 | -1.2
Nc1c(C(=O)NCC2CCCO2)sc2nc3c(c(-c4ccco4)c12)CC/C3=C\c1ccco1 (stereo unspecified) | 88.3* | -2.9 | . | 29.0
O=C(O)CC1S/C(=N/N=C/c2ccc(-c3ccc(Cl)cc3[N+](=O)[O-])o2)NC1=O (stereo unspecified) | 1.2 | 13.5 | 1.4 | 27.1
O=C(CN1C(=O)CSc2ccc(S(=O)(=O)N3CCOCC3)cc21)NCCCN1CCc2ccccc2C1 | 0.3 | 2.2 | ? | -0.4
COC(=O)c1c(N)n(-c2ccc(N3CCOCC3)cc2)c2nc3ccccc3nc12 | . | -1.1 | . | -0.8
Nc1nnc(-c2cc3c(ccc4ccccc43)oc2=O)s1 | 5.6 | 92.5* | . | 19.6

From PubChem
